From article PMC12217639 (Scientific Reports, 2025)
Peptide text beside a SMILES is read from it.

Legend:
Format in all cases: cell-based, human
[1] = tested on: PDO-S (ICC patient-derived organoid); assay: Drug sensitivity experiment of organoids; details: by IC50, 24 h, CellTiter-Glo
[2] = tested on: PDO-K (ICC patient-derived organoid); assay: Drug sensitivity experiment of organoids; details: by IC50, 24 h, CellTiter-Glo; for overall sensitivity of the three PDOs: overall across PDO-K, PDO-S and PDO-L
[3] = tested on: PDO-L (ICC patient-derived organoid); assay: Drug sensitivity experiment of organoids; details: by IC50, 24 h, CellTiter-Glo
[4] = tested on: HIBEpiC cells; assay: Membrane potential; details: 1 x 10^5 cells/mL, peptide 2.5, 5, 10, 20 µM, 1 h
Outline: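 A cell suspension at 1 × 10^5 cells/mL was incubated 1 h with peptide at 0 (control), 2.5, 5, 10 or 20 µM. The mixture was then loaded into a folded capillary cell, and zeta potential was read on a NanoZetasizer.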

Compound	rank of therapeutic effect among the drugs, PDO-S [1]	rank of therapeutic effect among the drugs, PDO-K [2]	overall sensitivity of the three PDOs [2]	rank of therapeutic effect among the drugs, PDO-L [3]	change of zeta potential of normal cells after peptide treatment [4]
Nc1ccn([C@@H]2O[C@H](CO)[C@@H](O)C2(F)F)c(=O)n1 [Gemcitabine]	most effective	–	–	–	–
CC(C)C[C@H](NC(=O)[C@H](CC(C)C)NC(=O)[C@H](CCCCN)NC(=O)[C@H](CCCCN)NC(=O)[C@H](CC(C)C)NC(=O)[C@H](CC(C)C)NC(=O)[C@H](CCCCN)NC(=O)[C@H](CCCCN)NC(=O)[C@H](CC(C)C)NC(=O)[C@H](CC(C)C)NC(=O)[C@H](CCCCN)NC(=O)[C@H](CCCCN)NC(=O)[C@H](CC(C)C)NC(=O)[C@@H](N)CC(C)C)C(N)=O [KL-8] (H-LLKKLLKKLLKKLL-NH2)	–	best therapeutic effect	highest sensitivity	best therapeutic effect	no statistically significant changes
CNC(=O)c1cc(Oc2ccc(NC(=O)Nc3ccc(Cl)c(C(F)(F)F)c3)cc2)ccn1 [Sorafenib, reference compound]	–	–	lowest sensitivity	–	–
